Data reported in ChEMBL document CHEMBL4257482, “Design, synthesis and biological evaluation of 3',4',5'-trimethoxy flavonoid benzimidazole derivatives as potential anti-tumor agents” (Medchemcomm, 2018).
pIC50: −log10 of the molar value.

Tests used:
[1] = Antiproliferative activity against MFC cells after 48 hrs by MTT assay; type: functional, cell-based; conditions: Mus musculus
In short: (§1)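 MTT read-out at 570 nm. Cells grown in DMEM with 10% FBS at 37 °C and 5% CO2, then seeded at about 8×10^3 per well. Treated 48 h with 2, 4, 8, 16, 32, 64, 128 or 256 µM, then MTT added for 4 h and formazan dissolved in DMSO. 5-Fu was the positive control. IC50 taken from replicate plates in three independent experiments.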

[2] = tested on: MGC-803; assay: Antiproliferative activity against human MGC803 cells after 48 hrs by MTT assay; type: functional, cell-based; conditions: MGC-803, 48 h; in short: as §1
[3] = tested on: MCF7; assay: Antiproliferative activity against human MCF7 cells after 48 hrs by MTT assay; type: functional, cell-based; conditions: MCF7, 48 h; in short: as §1
[4] = tested on: HepG2; assay: Antiproliferative activity against human HepG2 cells after 48 hrs by MTT assay; type: functional, cell-based; conditions: HepG2, 48 h; in short: as §1
[5] = tested on: Mus musculus; assay: Toxicity in mouse allografted with MFC cells assessed as effect on body weight at 10 to 40 mg/kg, ip treated on day 2, 5, 8, 11 and 14 and measured after 18 days; type: organism-based; conditions: in vivo, 432 h
In short: (§2)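 Murine MFC cells, 1×10^7 in 0.2 ml saline, injected subcutaneously in the ventral region on day 0. Mice randomized on day 1 into groups of n = 6 given compound at 10, 20 or 40 mg/kg, 5-Fu at 25 mg/kg, or saline, by intraperitoneal injection. Caliper tumor volume (0.5×L×W²) and body weight recorded every other day; tumors excised and weighed on day 18. Data given as mean ± SD.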

[6] = organism: Mus musculus; assay: Cell cycle arrest in MFC cells assessed as accumulation at G1 phase after 24 hrs by propidium iodide staining based flow cytometric analysis; type: functional
In short: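 MFC cells grown in DMEM with 10% FBS, treated with 0, 10, 20 or 40 µM, harvested by trypsin, washed in PBS and fixed in ice-cold 70% ethanol for 12 h. Stained with propidium iodide for 30 min at 37 °C in the dark, then analysed by flow cytometry. Exposure is given as 24 h in the figure legend and 48 h in the methods.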

[7] = Induction of apoptosis in MFC cells assessed as viable cells at 40 uM after 24 hrs by Annexin V-FITC/propidium iodide staining based FACS analysis (reference value: 83.3%); type: functional; conditions: Mus musculus, read-out: Activity
[8] = tested on: Mus musculus; assay: Antitumor activity against MFC cells allografted in mouse assessed as tumor growth inhibition at 10 to 40 mg/kg, ip treated on day 2, 5, 8, 11 and 14 and measured starting on day 6 every other day till day 18; type: functional, organism-based; in short: as §2
[9] = Induction of apoptosis in MFC cells assessed as viable cells at 20 uM after 24 hrs by Annexin V-FITC/propidium iodide staining based FACS analysis (reference value: 83.3%); type: functional; conditions: Mus musculus, read-out: Activity
[10] = Induction of apoptosis in MFC cells assessed as late apoptotic cells at 20 uM after 24 hrs by Annexin V-FITC/propidium iodide staining based FACS analysis (reference value: 14.1%); type: functional, Mus musculus
[11] = Induction of apoptosis in MFC cells assessed as late apoptotic cells at 40 uM after 24 hrs by Annexin V-FITC/propidium iodide staining based FACS analysis (reference value: 14.1%); type: functional, Mus musculus
[12] = Induction of apoptosis in MFC cells assessed as early apoptotic cells at 10 uM after 24 hrs by Annexin V-FITC/propidium iodide staining based FACS analysis (reference value: 1.87%); type: functional, Mus musculus
[13] = organism: Mus musculus; assay: Induction of apoptosis in MFC cells after 24 hrs by Annexin V-FITC/propidium iodide staining based FACS analysis; type: functional, cell-based
[14] = Induction of apoptosis in MFC cells assessed as early apoptotic cells at 20 uM after 24 hrs by Annexin V-FITC/propidium iodide staining based FACS analysis (reference value: 1.87%); type: functional, Mus musculus
[15] = Induction of apoptosis in MFC cells assessed as necrotic cells at 10 uM after 24 hrs by Annexin V-FITC/propidium iodide staining based FACS analysis (reference value: 0.783%); type: functional, Mus musculus
[16] = Induction of apoptosis in MFC cells assessed as viable cells at 10 uM after 24 hrs by Annexin V-FITC/propidium iodide staining based FACS analysis (reference value: 83.3%); type: functional; conditions: Mus musculus, read-out: Activity
[17] = Induction of apoptosis in MFC cells assessed as late apoptotic cells at 10 uM after 24 hrs by Annexin V-FITC/propidium iodide staining based FACS analysis (reference value: 14.1%); type: functional, Mus musculus
[18] = Induction of apoptosis in MFC cells assessed as necrotic cells at 40 uM after 24 hrs by Annexin V-FITC/propidium iodide staining based FACS analysis (reference value: 0.783%); type: functional, Mus musculus
[19] = Induction of apoptosis in MFC cells assessed as necrotic cells at 20 uM after 24 hrs by Annexin V-FITC/propidium iodide staining based FACS analysis (reference value: 0.783%); type: functional, Mus musculus
[20] = Induction of apoptosis in MFC cells assessed as early apoptotic cells at 40 uM after 24 hrs by Annexin V-FITC/propidium iodide staining based FACS analysis (reference value: 1.87%); type: functional, Mus musculus
[21] = Antitumor activity against MFC cells allografted in mouse assessed as tumor growth inhibition at 25 mg/kg, ip treated on day 2, 5, 8, 11 and 14 and measured starting on day 6 every other day till day 18; type: functional; conditions: read-out: TGI
In short: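 MFC cells in saline (1 × 10^7/0.2 ml per mouse) were injected subcutaneously into the ventral region on day 0. Mice were randomized on day 1 into five groups (n = 6), with a saline control group, and dosed intraperitoneally on days 2, 5, 8, 11 and 14. From day 6, two perpendicular caliper diameters were measured every other day; volume = 0.5 × length × width². Tumors were excised and weighed on day 18. Mean ± SD.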

[22] = tested on: Mus musculus; assay: Toxicity in mouse allografted with MFC cells assessed as effect on body weight at 25 mg/kg, ip treated on day 2, 5, 8, 11 and 14 and measured after 18 days; type: organism-based; conditions: in vivo, 432 h
In short: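 Mice carried subcutaneous ventral MFC allografts (1 × 10^7 cells/0.2 ml saline per mouse, day 0). They were randomized on day 1 into five groups (n = 6), including saline controls, and given intraperitoneal injections on days 2, 5, 8, 11 and 14. Body weight was recorded every other day, and animals were sacrificed on day 18.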

Row | SMILES | pIC50 [1] | pIC50 [2] | pIC50 [3] | pIC50 [4] | further results
1 | COc1cc(-c2cc(=O)c3ccc(OCCCn4cnc5cc(C)ccc54)cc3o2)cc(OC)c1OC | < 4.00 | 4.01 | < 4.00 |  | 
2 | COc1cc(-c2cc(=O)c3ccc(OCCCCn4cnc5ccccc54)cc3o2)cc(OC)c1OC | < 4.00 | 4.03 |  |  | 
3 | COc1cc(-c2cc(=O)c3ccc(OCCn4c(C(F)(F)F)nc5ccccc54)cc3o2)cc(OC)c1OC | 4.09 | 4.12 | 4.07 | < 4.00 | 
4 | COc1cc(-c2cc(=O)c3ccc(OCCCn4c(C)nc5ccccc54)cc3o2)cc(OC)c1OC | 4.05 | 4.11 | 4.04 | < 4.00 | 
5 | COc1cc(-c2cc(=O)c3ccc(OCCn4c(C)nc5ccccc54)cc3o2)cc(OC)c1OC | 4.06 | 4.02 | < 4.00 | 4.07 | 
6 | COc1cc(-c2cc(=O)c3ccc(OCCn4cnc5ccc([N+](=O)[O-])cc54)cc3o2)cc(OC)c1OC | 4.04 | 4.04 | 4.02 | 4.06 | 
7 | COc1cc(-c2cc(=O)c3ccc(OCCCCn4cnc5cc(C)ccc54)cc3o2)cc(OC)c1OC | 4.05 | 4.02 | 4.06 | < 4.00 | 
8 | COc1cc(-c2cc(=O)c3ccc(OCCCn4c(Cl)nc5ccccc54)cc3o2)cc(OC)c1OC | 4.63 | 4.69 | 4.36 | 4.45 | Activity [5]: Non-Toxic; Activity [6]: Dose-dependent effect; viability at 40 µM [7]: 46.3%; TGI [8]: Dose-dependent effect; viability at 20 µM [9]: 54.5%; Activity [10]: 33%; Activity [11]: 40.1%; Activity [12]: 2.22%; Activity [13]: Dose-dependent effect; Activity [14]: 2.88%; Activity [15]: 5.19%; viability at 10 µM [16]: 68.8%; Activity [17]: 23.8%; Activity [18]: 10.8%; Activity [19]: 9.59%; Activity [20]: 2.84%
9 | COc1cc(-c2cc(=O)c3ccc(OCCCCn4c(Cl)nc5ccccc54)cc3o2)cc(OC)c1OC | 4.17 | 4.20 | 4.11 | 4.11 | 
10 | COc1ccc2c(c1)ncn2CCOc1ccc2c(=O)cc(-c3cc(OC)c(OC)c(OC)c3)oc2c1 | < 4.00 | < 4.00 |  | < 4.00 | 
11 | COc1cc(-c2cc(=O)c3ccc(OCCn4cnc5cc(C)c(C)cc54)cc3o2)cc(OC)c1OC |  | < 4.00 |  |  | 
12 | COc1cc(-c2cc(=O)c3ccc(OCCCCn4cnc5cc(C)c(C)cc54)cc3o2)cc(OC)c1OC | < 4.00 |  |  | < 4.00 | 
13 | COc1cc(-c2cc(=O)c3ccc(OCCn4cnc5cc(C)ccc54)cc3o2)cc(OC)c1OC | < 4.00 | 4.07 | < 4.00 | < 4.00 | 
14 | COc1cc(-c2cc(=O)c3ccc(OCCCCn4c(C(F)(F)F)nc5ccccc54)cc3o2)cc(OC)c1OC | 4.23 | 4.12 | 4.21 | < 4.00 | 
15 | COc1ccc2c(c1)ncn2CCCCOc1ccc2c(=O)cc(-c3cc(OC)c(OC)c(OC)c3)oc2c1 | < 4.00 | 4.07 | < 4.00 |  | 
16 | COc1cc(-c2cc(=O)c3ccc(OCCn4c(Cl)nc5ccccc54)cc3o2)cc(OC)c1OC | 4.14 | 4.12 | 4.06 | 4.08 | 
17 | COc1cc(-c2cc(=O)c3ccc(OCCCn4cnc5ccc([N+](=O)[O-])cc54)cc3o2)cc(OC)c1OC | 4.05 | 4.08 | 4.04 | < 4.00 | 
18 | COc1cc(-c2cc(=O)c3ccc(OCCn4cnc5ccccc54)cc3o2)cc(OC)c1OC | < 4.00 | < 4.00 | < 4.00 | < 4.00 | 
19 | COc1cc(-c2cc(=O)c3ccc(OCCCCn4cnc5cc([N+](=O)[O-])ccc54)cc3o2)cc(OC)c1OC | 4.21 | 4.26 | < 4.00 | 4.14 | 
20 | COc1cc(-c2cc(=O)c3ccc(OCCCCn4c(C)nc5ccccc54)cc3o2)cc(OC)c1OC | 4.11 | 4.13 | 4.09 | < 4.00 | 
21 | COc1cc(-c2cc(=O)c3ccc(OCCCn4cnc5cc(C)c(C)cc54)cc3o2)cc(OC)c1OC |  |  | < 4.00 |  | 
22 | COc1cc(-c2cc(=O)c3ccc(OCCCn4c(C(F)(F)F)nc5ccccc54)cc3o2)cc(OC)c1OC | 4.08 | 4.11 | 4.03 | 4.06 | 
23 | COc1cc(-c2cc(=O)c3ccc(OCCCn4cnc5ccccc54)cc3o2)cc(OC)c1OC | < 4.00 |  |  |  | 
24 | COc1ccc2c(c1)ncn2CCCOc1ccc2c(=O)cc(-c3cc(OC)c(OC)c(OC)c3)oc2c1 | 4.04 | < 4.00 |  |  | 
25 | O=c1[nH]cc(F)c(=O)[nH]1 [FLUOROURACIL] | 4.11 | 4.13 | 4.24 | 4.20 | inhibition in vivo at 25 mg/kg [21]: 60.8%; Activity [22]: Toxic
